The source of these data is ChEMBL document CHEMBL3751796, “Structure-Based Discovery of Novel Cyclophilin A Inhibitors for the Treatment of Hepatitis C Virus Infections” (J Med Chem, 2015).

The structures appear in SMILES notation. The source made the active and inactive calls. The calls are words filed in the database; no cut-off is given here. A value given as a limit tells only on which side of the number the result lay.

In data set [1] the test system is Hepatitis C virus. As to the kind of experiment: Antiviral activity against HCV genotype 1b Con1 infected in human Huh7.5 cells assessed as inhibition of NS5B expression in membrane fractions at 2 uM by Western blot analysis. The format is functional, organism-based. As to conditions: Hepacivirus hominis, isolate Con1, Huh-7. In short, it runs like this: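 Con1b replicon cells treated with 2 μM. Total lysates, and a membrane fraction prepared by hypotonic buffer, dounce homogenization, 220g spin and then 68 000g for 1 h at 4 °C, analyzed by Western blot for NS5A and NS5B.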
On the technique in general: A western blot detects proteins with antibodies after separation by electrophoresis.

Data set [2] concerns Mus musculus. Description: Nephrotoxicity in BALB/c mouse assessed as changes in serum creatinine level at 50 mg/kg, iv for 2 weeks. The data set is classed as toxicity, organism-based. As to conditions: in vivo, 336 h.
The test system of data set [3] is Hepatitis C virus. As to the kind of experiment: Antiviral activity against HCV infected in human Huh7.5 cells assessed as inhibition of IL-8 level by ELISA in presence of telaprevir. The format is functional, organism-based. The following applies: Hepacivirus hominis; Huh-7. Background: An ELISA detects its analyte on a solid surface through an enzyme-linked reagent.

The test system of data set [4] is Mus musculus. As to the kind of experiment: Hepatotoxicity in BALB/c mouse assessed as changes in serum aspartate transaminase level at 50 mg/kg, iv for 2 weeks by GOT kit assay. The data set is classed as toxicity, organism-based. The following applies: in vivo, 336 h.
A short description of data set [5]: Cytotoxicity against HCV genotype 1b Con1 infected human Huh7.5 cells expressing GFP-fused NS5A assessed as reduction in cell viability measured 72 hrs post infection by hoechst 33342 staining based confocal microscopy. Details: species or system Huh-7. A digest of the protocol: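 Huh7 replicon cells expressing NS5A-GFP seeded at 2 × 10^3/well and left overnight, then given serially diluted compound. At 72 h, fixed in 2% PFA and nuclei stained with Hoechst 33342 (10 μg/mL). Automated confocal imaging: GFP-positive cells give activity, nuclei counts give cytotoxicity. EC50/CC50 from nonlinear regression.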

Data set [6] concerns Hepatitis C virus. Description: Antiviral activity against recombinant HCV genotype 2a JFH1 infected in human […] for 5 hrs measured on day 3 post infection by luciferase reporter gene assay. The data set is classed as functional, organism-based, Hepacivirus hominis. The following applies: JFH-1, Huh-7. In short, it runs like this: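 Huh7.5 cells infected with JFH1-Luc virus (MOI 0.004) for 5 h at 37 °C with 3-fold serial dilutions of compound. Renilla luciferase read from lysates on day 3 postinfection to derive EC50.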
For orientation: In a reporter assay the amount or activity of a reporter protein is the signal.

Data set [7] is filed under the species Mus musculus. As to the kind of experiment: Activation of calcium-dependent calcineurin phosphatase activity in ionomycin-stimulated BALB/c mouse splenocytes assessed as dephosphorylation of NFAT1 at 1 to 10 uM preincubated for 20 hrs followed by ionomycin stimulation measured after 4 hrs by Western blot analysis. A digest of the protocol:
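Mouse splenocytes, 2 × 10^6/well, exposed to compound for 20 h at 37 °C, then ionomycin 1 μg/mL for 4 h. Lysed on ice for 10 min and spun at 19 000g. NFAT phosphorylation status in the supernatant read by Western blot with anti-NFATc1 antibody.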

Data set [8] is described as follows: Cytotoxicity against HCV infected human Huh7.5 cells assessed as cell death by MTT assay in presence of telaprevir. The data set is classed as cell-based. The following applies: huh-7.
Data set [9] has as its target Peptidyl-prolyl cis-trans isomerase A (Homo sapiens, UniProt P62937). Description: Inhibition of human Cyclophilin A interaction with HCV genotype 1b Con1 NS5A in human Huh7.5 cells after 72 hrs by mammalian two-hybrid assay. The data set is classed as cell-based. As to conditions: Huh-7.
Data set [10] concerns Hepatitis C virus. Description: Antiviral activity against HCV infected in human Huh7.5 cells assessed as inhibition of HCV-specific RNA by qRT-PCR method in presence of IFN-alpha. The data set is classed as functional, organism-based. As to conditions: Hepacivirus hominis; Huh-7.
Data set [11] in a line: Cytotoxicity against HCV genotype 2a JFH1 infected human Huh7.5 cells expressing GFP-fused NS5A assessed as reduction in cell viability measured 72 hrs post infection by hoechst 33342 staining based confocal microscopy. More on the design: species or system Huh-7.
The subject of data set [12] is Hepatitis C virus. As to the kind of experiment: Antiviral activity against HCV genotype 1b Con1 infected in human Huh7 cells xenografted in immunodeficient NOD/SCID mouse assessed as inhibition of HCV RNA level in liver at 50 mg/kg, ip up to 14 days by qRT-PCR method. The data set is classed as functional, organism-based. The following applies: Hepacivirus hominis, isolate Con1, Huh-7. In short, it runs like this:
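NOD/SCID mice engrafted intrasplenically with Huh7 HCV-Con1b replicon cells (1 × 10^6 in PBS). From week 6, 50 mg/kg given ip for 14 days, five mice per group. Liver HCV RNA measured by SYBR Green qRT-PCR, 2^−ΔΔCT method, normalized to GAPDH, fold change vs controls.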

Data set [13] relates to Hepatitis C virus. Description: Antiviral activity against HCV genotype 1b Con1 infected in human Huh7.5 cells assessed as stimulation of ISG15 expression at 2 uM incubated up to 96 hrs by Western blot analysis. The data set is classed as functional, organism-based. The following applies: Hepacivirus hominis, isolate Con1, Huh-7, TDE = time-dependent effect.
Data set [14] concerns Hepatitis C virus. Description: Antiviral activity against HCV genotype 2a JFH1 infected in human Huh7.5 cells expressing GFP-fused NS5A measured 72 hrs post infection by hoechst 33342 staining based confocal microscopy. The data set is classed as functional, organism-based, Hepacivirus hominis. The following applies: JFH-1, Huh-7, 72 h.
A short description of data set [15]: Cytotoxicity against HCV infected human Huh7.5 cells assessed as cell death by MTT assay in presence of IFN-alpha. The format is cell-based. As to conditions: huh-7.
Data set [16] is filed under the species Mus musculus. Description: Inhibition of calcium-dependent calcineurin phosphatase activity in ionomycin-stimulated BALB/c mouse splenocytes assessed as reduction in dephosphorylation of R2 phosphopeptide at 1 to 10 uM preincubated for 20 hrs followed by ionomycin stimulation measured after 4 hrs. In short, it runs like this: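 Mouse splenocytes (2 × 10^6 cells/well) were incubated with compound for 20 h, then stimulated with 1 μg/mL ionomycin for another 4 h or left unstimulated. Calcineurin activity was measured by dephosphorylation of RII phosphopeptide using a cellular activity kit.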

The test system of data set [17] is Hepatitis C virus. As to the kind of experiment: Antiviral activity against HCV genotype 1b Con1 infected in human Huh7.5 cells assessed as inhibition of NS5A expression at 2 uM by DAPI staining based confocal microscopy. The data set is classed as functional, organism-based. As to conditions: Hepacivirus hominis, isolate Con1, Huh-7. In short, it runs like this:
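Con1b replicon cells treated at 2 μM. Stained with Alexa red anti-NS5A and Alexa green anti-NS5B antibodies plus DAPI, then imaged by confocal microscopy for colocalization. Images representative of at least three experiments.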

The subject of data set [18] is Hepatitis C virus. As to the kind of experiment: Antiviral activity against HCV genotype 1b Con1 infected in human Huh7 cells xenografted in immunodeficient NOD/SCID mouse assessed as inhibition of NS5A expression in liver at 50 mg/kg, ip up to 14 days by Western blot analysis. The following applies: Hepacivirus hominis, isolate Con1, Huh-7. The data set is classed as functional, organism-based. A digest of the protocol: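 Liver tissue from NOD/SCID mice engrafted with Huh7 Con1b replicon cells and dosed ip at 50 mg/kg for 14 days (5 per group). NS5A protein read by SDS-PAGE Western blot with chemiluminescence detection.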

For data set [19], the system named is Hepatitis C virus. Description: Antiviral activity against HCV genotype 1b Con1 infected in human Huh7.5 cells assessed as stimulation of OAS1 expression at 2 uM incubated up to 96 hrs by Western blot analysis. The data set is classed as functional, organism-based. As to conditions: Hepacivirus hominis, isolate Con1, Huh-7, TDE = time-dependent effect.
The nature of data set [20]: Selectivity index, ratio of CC50 for mock-infected human Huh7.5 cells to EC50 for recombinant HCV genotype 2a JFH1. More on the design: species or system Huh-7. A digest of the protocol:
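Huh7.5 cells infected with JFH1-Luc virus (MOI 0.004, 5 h, 37 °C) in the presence of 3-fold serial dilutions. EC50 came from Renilla luciferase on day 3. CC50 came from MTT viability of mock-infected Huh7.5 cells treated in parallel. SI = CC50/EC50.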

Data set [21] concerns Hepatitis C virus. As to the kind of experiment: Antiviral activity against HCV genotype 1b Con1 infected in human Huh7.5 cells assessed as reduction of IL-8 mRNA expression at 2 uM incubated up to 96 hrs by qRT-PCR method. The following applies: Hepacivirus hominis, isolate Con1, Huh-7, TDE = time-dependent effect. The format is functional, organism-based. In short, it runs like this:
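mRNA measured by SYBR Green qRT-PCR using the 2^−ΔΔCT method, normalized to GAPDH and expressed as fold change vs controls.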

Peptidyl-prolyl cis-trans isomerase A, sequence (P62937 whole entry, looked up): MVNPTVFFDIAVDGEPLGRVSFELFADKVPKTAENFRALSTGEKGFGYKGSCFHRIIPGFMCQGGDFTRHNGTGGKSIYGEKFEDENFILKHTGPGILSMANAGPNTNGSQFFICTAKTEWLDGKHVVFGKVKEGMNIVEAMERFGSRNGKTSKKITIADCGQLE

Turning to `COc1cc(C(C(=O)NC2CCCCC2)N(C(=O)Cc2c[nH]c3ccccc23)c2ccc(C(C)C)cc2)cc(OC)c1OC` (stereo unspecified), the inhibition result in [1], in data set [3], in data set [9], in data set [10], in data set [12] and in [17] was “Active” in each case. The inhibition result in [18] was “Active”. In addition, the Activity entry in [2] was “Non-toxic”; in [4], “Non-toxic”; in data set [8], “Non-toxic”; in [13], “tde”; in data set [15], “Non-toxic”; in data set [19], “tde”. Moreover, the Activity result in [21] is “tde”. The CC50 (in general, the concentration at which the toxic effect on the cells reaches its halfway point) at 72 h turned out to be 12.4 µM in data set [5] and 22.3 µM in [11]. For the same molecule, the values for the EC50 in [6] and in data set [14] were 5.2 µM and 1.12 µM, respectively. The outcome in data set [7] was Active. Further, the inhibition entry in data set [16] was “inactive”. For the same molecule, in data set [20], the “Ratio CC50/EC50” value is on record as greater than 19.2.
